# From ChEMBL document CHEMBL4219118, “Cathepsin B inhibitors: Further exploration of the nitroxoline core” (Bioorg Med Chem Lett, 2018)
# Activity calls are given as the source filed them. The rule behind the calls is not given here.
# What was measured:
# [1] = target: T1, Cathepsin B (Homo sapiens, UniProt P07858); test: Inhibition of recombinant human cathepsin B exopeptidase activity assessed as residual activity at 50 uM using Abz-Gly-Ile-Val-Arg-Ala-Lys(Dnp)-OH as substrate in presence of pH 5 acetate buffer by fluorescence assay relative to control
# [2] = target: T1, Cathepsin B; test: Inhibition of recombinant human cathepsin B endopeptidase activity assessed as residual activity at 50 uM using Z-Arg-Arg-AMC as substrate in presence of pH 6 phosphate buffer by fluorescence assay relative to control
# [3] = target: T1, Cathepsin B; test: Competitive inhibition of recombinant human cathepsin B endopeptidase activity assessed as inhibitory constant for enzyme-inhibitor complex using Z-Arg-Arg-AMC as substrate in presence of pH 6 phosphate buffer by fluorescence assay
# [4] = target: T1, Cathepsin B; test: Competitive inhibition of recombinant human cathepsin B endopeptidase activity assessed as inhibitory constant for enzyme-inhibitor complex using Z-Arg-Arg-AMC as substrate in presence of pH 4.5 acetate buffer by fluorescence assay
# In short: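 Recombinant cathepsin B endopeptidase activity assayed with the small substrate Z-Arg-Arg-AMC at pH 4.5. Acidic conditions chosen to shift the enzyme toward the closed (exopeptidase) conformation. Ki reported.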
# [5] = target: T1, Cathepsin B; test: Non-competitive inhibition of recombinant human cathepsin B exopeptidase activity assessed as inhibitory constant for enzyme-inhibitor complex using Abz-Gly-Ile-Val-Arg-Ala-Lys(Dnp)-OH as substrate in presence of pH 5 acetate buffer by fluorescence assay
# [6] = target: T1, Cathepsin B; test: Non-competitive inhibition of recombinant human cathepsin B exopeptidase activity assessed as inhibitory constant for enzyme-substrate-inhibitor complex using Abz-Gly-Ile-Val-Arg-Ala-Lys(Dnp)-OH as substrate in presence of pH 5 acetate buffer by fluorescence assay
# [7] = target: T1, Cathepsin B; test: Mixed inhibition of recombinant human cathepsin B exopeptidase activity assessed as inhibitory constant for enzyme-substrate-inhibitor complex using Abz-Gly-Ile-Val-Arg-Ala-Lys(Dnp)-OH as substrate in presence of pH 5 acetate buffer by fluorescence assay
# [8] = target: T2, Procathepsin L (Homo sapiens, UniProt P07711); test: Non-competitive inhibition of recombinant human cathepsin L expressed in Escherichia coli assessed as inhibitory constant for enzyme-inhibitor complex using Z-FR-AMC as substrate in presence of pH 6 phosphate buffer by fluorescence assay
# T2 sequence (P07711 whole entry): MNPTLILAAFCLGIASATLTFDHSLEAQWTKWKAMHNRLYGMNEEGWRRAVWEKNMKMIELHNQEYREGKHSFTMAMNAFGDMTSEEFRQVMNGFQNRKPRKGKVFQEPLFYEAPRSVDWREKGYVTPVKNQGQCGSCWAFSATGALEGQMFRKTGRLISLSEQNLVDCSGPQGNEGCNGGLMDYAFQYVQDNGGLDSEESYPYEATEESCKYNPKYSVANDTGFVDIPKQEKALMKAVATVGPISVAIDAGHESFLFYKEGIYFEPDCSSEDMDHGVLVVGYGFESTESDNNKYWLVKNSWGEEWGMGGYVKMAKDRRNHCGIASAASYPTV
# [9] = target: T2, Procathepsin L; test: Non-competitive inhibition of recombinant human cathepsin L expressed in Escherichia coli assessed as inhibitory constant for enzyme-substrate-inhibitor complex using Z-FR-AMC as substrate in presence of pH 6 phosphate buffer by fluorescence assay
# [10] = target: T1, Cathepsin B; test: Inhibition of cathepsin B in human MCF-10A neoT cells assessed as proteolysis of extracellular membrane by measuring decrease in extracellular degradation of DQ-collagen 4 at 5 uM incubated for 6 hrs measured for 2 hrs by fluorescence based spectrofluorimetric assay relative to control; assay type: cell-based
# In short: (§1)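 MCF-10A neoT cells (5 × 10⁴) incubated with DQ-collagen IV in the presence of compound or DMSO. Extracellular degradation product read by spectrofluorimetry. Mean of n = 3, six replicates per experiment.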
# [11] = system: MCF-10A-neoT; test: Antiinvasive activity against human MCF10AneoT cells at 5 uM incubated for 1 hr measured every 15 mins for 72 hrs by real time xCELLigence assay relative to control; assay type: functional
# In short: (§2)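 MCF-10A neoT cells (3 × 10⁴) seeded on Matrigel-coated (1 mg/mL) upper compartments of CIM-plates. Compound or DMSO (0.05%) added to growth medium in both upper and lower compartments. Invasion followed by impedance (cell index) for 72 h. Slopes (1/h) between 4 and 14 h converted to percentage invasion versus DMSO. Means of n = 2, each run in triplicate.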
# [12] = target: T1, Cathepsin B; test: Uncompetitive inhibition of recombinant human cathepsin B endopeptidase activity assessed as inhibitory constant for enzyme-substrate-inhibitor complex using Z-Arg-Arg-AMC as substrate in presence of pH 6 phosphate buffer by fluorescence assay
# [13] = target: T3, Pro-cathepsin H (Homo sapiens, UniProt P09668); test: Uncompetitive inhibition of human liver cathepsin H assessed as inhibitory constant for enzyme-substrate-inhibitor complex using R-AMC as substrate in presence of pH 6 phosphate buffer by fluorescence assay
# T3 sequence (P09668 whole entry): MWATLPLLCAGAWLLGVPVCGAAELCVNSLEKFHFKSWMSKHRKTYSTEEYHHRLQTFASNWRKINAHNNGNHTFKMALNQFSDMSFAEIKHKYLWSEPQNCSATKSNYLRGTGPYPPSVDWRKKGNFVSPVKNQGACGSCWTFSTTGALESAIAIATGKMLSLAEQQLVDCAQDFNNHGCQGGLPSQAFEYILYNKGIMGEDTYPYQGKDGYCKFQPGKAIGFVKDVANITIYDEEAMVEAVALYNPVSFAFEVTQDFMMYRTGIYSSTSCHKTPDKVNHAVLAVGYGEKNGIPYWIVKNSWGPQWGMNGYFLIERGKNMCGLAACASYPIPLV
# [14] = system: U-87 MG; test: Cytotoxicity against human U87MG cells assessed as decrease in cell viability after 72 hrs by MTS assay; assay type: cell-based; conditions: u-87mg atcc
# [15] = target: T1, Cathepsin B; test: Mixed inhibition of recombinant human cathepsin B exopeptidase activity assessed as inhibitory constant for enzyme-inhibitor complex using Abz-Gly-Ile-Val-Arg-Ala-Lys(Dnp)-OH as substrate in presence of pH 5 acetate buffer by fluorescence assay
# [16] = target: T1, Cathepsin B; test: Inhibition of cathepsin B in human MCF-10A neoT cells assessed as proteolysis of extracellular membrane by measuring decrease in intracellular degradation of DQ-collagen 4 at 50 uM incubated for 2 hrs followed by DQ-collagen addition measured for 2 hrs by propidium iodide staining based flow cytometry relative to control; assay type: cell-based
# In short: (§3)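 MCF-10A neoT cells (6 × 10⁴) treated with compound or DMSO. Intracellular DQ-collagen IV degradation measured by flow cytometry, with unlabeled cells as background. Reduction expressed versus DMSO. Mean of n = 3, run in duplicate.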
# [17] = system: MCF-10A-neoT; test: Cytotoxicity against human MCF10AneoT cells assessed as decrease in cell viability after 72 hrs by MTS assay; assay type: cell-based
# [18] = target: T1, Cathepsin B; test: Inhibition of cathepsin B in human MCF-10A neoT cells assessed as proteolysis of extracellular membrane by measuring decrease in intracellular degradation of DQ-collagen 4 at 12.5 uM incubated for 2 hrs followed by DQ-collagen addition measured for 2 hrs by propidium iodide staining based flow cytometry relative to control; assay type: cell-based; in short: as §3
# [19] = system: U-87 MG; test: Growth inhibition of human U87MG tumor spheroids at 1.25 uM measured up to 3 days by light microscopy; assay type: functional, cell-based; conditions: U-87MG ATCC
# In short: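 U-87 MG multicellular spheroids formed by hanging drop and implanted in Matrigel with compound. Spheroid dimensions measured for up to three days and volume calculated. Means of n = 2.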
# [20] = target: T1, Cathepsin B; test: Uncompetitive inhibition of recombinant human cathepsin B exopeptidase activity assessed as inhibitory constant for enzyme-substrate-inhibitor complex using Abz-Gly-Ile-Val-Arg-Ala-Lys(Dnp)-OH as substrate in presence of pH 5 acetate buffer by fluorescence assay
# [21] = target: T1, Cathepsin B; test: Inhibition of recombinant human cathepsin B endopeptidase activity assessed as inhibitory constant for enzyme-inhibitor complex using Z-Arg-Arg-AMC as substrate in presence of pH 6 phosphate buffer by fluorescence assay
# [22] = target: T1, Cathepsin B; test: Inhibition of cathepsin B in human MCF-10A neoT cells assessed as proteolysis of extracellular membrane by measuring decrease in extracellular degradation of DQ-collagen 4 at 1.25 uM incubated for 6 hrs measured for 2 hrs by fluorescence based spectrofluorimetric assay relative to control; assay type: cell-based; in short: as §1
# [23] = target: T2, Procathepsin L; test: Competitive inhibition of recombinant human cathepsin L expressed in Escherichia coli assessed as inhibitory constant for enzyme-inhibitor complex using Z-FR-AMC as substrate in presence of pH 6 phosphate buffer by fluorescence assay
# [24] = system: MCF-10A-neoT; test: Antiinvasive activity against human MCF10AneoT cells at 1.25 uM incubated for 1 hr measured every 15 mins for 72 hrs by real time xCELLigence assay relative to control; assay type: functional; in short: as §2
# [25] = target: T3, Pro-cathepsin H; test: Competitive inhibition of human liver cathepsin H assessed as inhibitory constant for enzyme-inhibitor complex using R-AMC as substrate in presence of pH 6 phosphate buffer by fluorescence assay
# [26] = target: T3, Pro-cathepsin H; test: Non-competitive inhibition of human liver cathepsin H assessed as inhibitory constant for enzyme-substrate-inhibitor complex using R-AMC as substrate in presence of pH 6 phosphate buffer by fluorescence assay
# [27] = target: T3, Pro-cathepsin H; test: Non-competitive inhibition of human liver cathepsin H assessed as inhibitory constant for enzyme-inhibitor complex using R-AMC as substrate in presence of pH 6 phosphate buffer by fluorescence assay
# [28] = target: T1, Cathepsin B; test: Competitive inhibition of recombinant human cathepsin B exopeptidase activity assessed as inhibitory constant for enzyme-inhibitor complex using Abz-Gly-Ile-Val-Arg-Ala-Lys(Dnp)-OH as substrate in presence of pH 5 acetate buffer by fluorescence assay
# [29] = target: T1, Cathepsin B; test: Non-competitive inhibition of recombinant human cathepsin B endopeptidase activity assessed as inhibitory constant for enzyme-inhibitor complex using Z-Arg-Arg-AMC as substrate in presence of pH 6 phosphate buffer by fluorescence assay
# [30] = target: T1, Cathepsin B; test: Non-competitive inhibition of recombinant human cathepsin B endopeptidase activity assessed as inhibitory constant for enzyme-substrate-inhibitor complex using Z-Arg-Arg-AMC as substrate in presence of pH 6 phosphate buffer by fluorescence assay
# [31] = target: T1, Cathepsin B; test: Mixed inhibition of recombinant human cathepsin B endopeptidase activity assessed as inhibitory constant for enzyme-substrate-inhibitor complex using Z-Arg-Arg-AMC as substrate in presence of pH 6 phosphate buffer by fluorescence assay
# [32] = target: T1, Cathepsin B; test: Mixed inhibition of recombinant human cathepsin B endopeptidase activity assessed as inhibitory constant for enzyme-inhibitor complex using Z-Arg-Arg-AMC as substrate in presence of pH 6 phosphate buffer by fluorescence assay
# [33] = target: T1, Cathepsin B; test: Inhibition of cathepsin B in human MCF-10A neoT cells assessed as proteolysis of extracellular membrane by measuring decrease in intracellular degradation of DQ-collagen 4 at 25 uM incubated for 2 hrs followed by DQ-collagen addition measured for 2 hrs by propidium iodide staining based flow cytometry relative to control; assay type: cell-based
# In short: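 Intracellular DQ-collagen IV degradation in MCF-10A neoT cells (6 × 10⁴) treated with compound or DMSO, read by flow cytometry. Unlabeled cells served as background. Reduction in intracellular signal reported against DMSO as mean ± SEM, n = 3 experiments, each in duplicate.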
# [34] = system: MCF-10A-neoT; test: Antiinvasive activity against human MCF10AneoT cells at 2.5 uM incubated for 1 hr measured every 15 mins for 72 hrs by real time xCELLigence assay relative to control; assay type: functional, cell-based; in short: as §2
# [35] = target: T1, Cathepsin B; test: Inhibition of cathepsin B in human MCF-10A neoT cells assessed as proteolysis of extracellular membrane by measuring decrease in extracellular degradation of DQ-collagen 4 at 2.5 uM incubated for 6 hrs measured for 2 hrs by fluorescence based spectrofluorimetric assay; assay type: cell-based
# In short: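 MCF-10A neoT cells (5 × 10⁴) exposed to compound or DMSO vehicle control with DQ-collagen IV. Fluorescence of the extracellular cleavage product measured by spectrofluorimetry. Mean ± SEM of n = 3 experiments, each in six replicates.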
structure (smiles),measurement,setting,value
O=[N+]([O-])c1ccc(O)c2ncccc12,Activity,[1],24.7%
same,Activity,[2],21.9%
N#CCNC(=O)c1ccc([N+](=O)[O-])c2cccnc12,Ki,[3],240 µM
same,Ki,[4]; read-out: Ki,294 µM
same,Ki,[5],190 µM
same,Ki,[6],190 µM
N#CCNC(=O)c1cc([N+](=O)[O-])c2cccnc2c1O,Ki,[7],30 µM
same,Ki,[8],155 µM
same,Ki,[9],155 µM
same,inhibition,[10],Active
same,Activity,[11],20%
same,Ki,[12],67 µM
same,Ki,[13],462 µM
same,Activity,[14],Non-Toxic
same,Ki,[4]; read-out: Ki,206 µM
same,Ki,[15],128 µM
same,inhibition,[16],60%
same,Activity,[17],Non-Toxic
O=C(NCC1CCN(c2nc3ccccc3o2)CC1)c1cc([N+](=O)[O-])c2cccnc2c1O,inhibition,[18],35%
same,growth inhibition (GI),[19],Active
same,Ki,[20],13 µM
same,Ki,[21],8.2 µM
same,inhibition,[22],45%
same,Ki,[23],5 µM
same,Activity,[24],50%
same,Ki,[12],8 µM
same,Activity,[14],Non-Toxic
same,Ki,[4]; read-out: Ki,237 µM
same,Ki,[25],108 µM
same,Activity,[17],Non-Toxic
N#CC1(NC(=O)c2cc([N+](=O)[O-])c3cccnc3c2O)CC1,Ki,[26],329 µM
same,Ki,[23],195 µM
same,inhibition,[10],Active
same,Activity,[11],70%
same,Ki,[27],329 µM
same,Ki,[12],124 µM
same,Activity,[14],Non-Toxic
same,Ki,[4],Not Active
same,Ki,[5],185 µM
same,inhibition,[16],15%
same,Ki,[6],185 µM
same,Activity,[17],Non-Toxic
N#CC1(NC(=O)c2cc([N+](=O)[O-])ccc2O)CC1,Ki,[28],247 µM
same,Ki,[29],247 µM
same,Ki,[30],128 µM
Cc1ccc2c([N+](=O)[O-])ccc(O)c2n1,Ki,[26],89 µM
same,Ki,[7],77 µM
same,Ki,[31],99 µM
same,Ki,[32],181 µM
same,Ki,[23],122 µM
same,Ki,[27],89 µM
same,inhibition,[33],80%
same,Activity,[14],Non-Toxic
same,Ki,[4]; read-out: Ki,153 µM
same,Ki,[15],469 µM
same,Activity,[17],Non-Toxic
same,Activity,[34],inactive
same,inhibition,[35],Active
